Source: ChEMBL document CHEMBL1124534, “Synthesis, mechanism of action, and biological evaluation of mitosenes” (1989)
Converted amounts (≈) assume the structure as drawn. Blank lines part the entries; values can stand above or below the compound they belong to.

Experiments:
A204 = assay: In vitro antitumor activity against A204 rhabdomyosarcoma tumor cell line was determined; type: functional; conditions: Homo sapiens, read-out: ID50 (the source's name)
Method in brief: (§1)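 Cell growth inhibition in vitro measured by the PIT method, with mitomycin C as positive reference.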

L1210 = assay: In vitro antitumor activity against L1210 lymphocytic leukemia tumor cell line was determined; type: functional; conditions: Mus musculus, read-out: ID50 (the source's name)
Method in brief: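 Inhibition of L1210 leukemia colony formation in vitro, with mitomycin C as positive reference.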

WiDr = assay: In vitro antitumor activity against WiDr colon carcinoma tumor cell line was determined; type: functional; conditions: Homo sapiens, read-out: ID50 (the source's name); method in brief: as §1
Mus musculus [1] = assay: Median survival time in days for antitumor activity against P388 Leukemia in CD2 mice at a single dose treatment of 50 mg/Kg; type: functional
Method in brief: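 P388 leukemia-bearing mice were given one intraperitoneal injection. The read-out was median survival time in days, reported alongside %T/C and % body weight change.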

Mus musculus [2] = assay: Percentage change in body weight [(day 6 - day 1)/ day 1] for antitumor activity against P388 Leukemia in CD2 mice at fractioned dose treatment of 25 mg/Kg; type: functional
Method in brief: (§2)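 Mouse P388 leukemia model. Drugs were given intraperitoneally, either as a single injection or once daily for 9 consecutive days (fractioned schedule). Outcomes were median survival time in days, %T/C, and % body weight change.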

Mus musculus [3] = assay: Body wieght treated/body weight untreated controls of compound (40 mg/Kg) was evaluated in vivo for antitumor activity against MAC 16 in female NMRI mice on day 12; type: functional
Mus musculus [4] = assay: Compound (50 mg/Kg) was evaluated in vivo for antitumor activity against MAC 13 in female NMRI mice on day 2 and ratio of tumor weight of treated to that of control was determined
Mus musculus [5] = assay: Percent inhibition of compound (50 mg/Kg) was evaluated in vivo for antitumor activity against MAC 13 in female NMRI mice on day 2; type: functional
Method in brief: (§3)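 MAC 13 in female NMRI mice. Drugs were given in arachis oil BP by ip route on day 2 or day 29. % inhibition was derived from treated/untreated control tumor weight (volume); a negative value indicates stimulation.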

Mus musculus [6] = assay: Relative tumor size on day 28 was reported when compound (50 mg/kg/day) administered to inhibit growth of human tumor xenograft GXF 97 in mice tested after 28 days; type: functional
Method in brief: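 GXF 97 human gastric xenograft grown subcutaneously in nude mice for 24 days, then mice randomized; treatment began 1 day later. Fractioned ip injections on days 1-4, or single iv injection on day 1; 4-5 mice per group. Tumor size from length and width; relative tumor size (% of controls) read at day 28.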

Mus musculus [7] = assay: Median survival time in days for antitumor activity against P388 Leukemia in CD2 mice at single dose treatment of 70 mg/kg
Mus musculus [8] = assay: Percent T/C ([…]) for antitumor activity against P388 Leukemia in CD2 mice at fractioned dose treatment of 18 mg/Kg; type: functional; method in brief: as §2
Mus musculus [9] = assay: Percent T/C ([…]) for antitumor activity against P388 Leukemia in CD2 mice at fractioned dose treatment of 25 mg/Kg; type: functional; method in brief: as §2
Mus musculus [10] = assay: Compound (40 mg/Kg) was evaluated in vivo for antitumor activity against MAC 16 in female NMRI mice on day 4 and ratio of tumor weight of treated to that of control was determined; type: functional
Mus musculus [11] = assay: Ability of intraperitoneally administered compound (50 mg/kg/day) to inhibit growth of human tumor xenograft GXF 97 was assessed on day 21 tested in five mice; type: functional
Method in brief: (§4)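 GXF 97 human gastric xenograft grown subcutaneously in nude mice for 24 days, then randomized; dosing began 1 day later as ip injections on days 1-4. Groups had 4-5 mice. Tumor length and width were measured. %T/C = median relative tumor size of treated / median relative tumor size of controls.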

Mus musculus [12] = assay: Percentage change in body weight [(day 6 - day 1)/ day 1] for antitumor activity against P388 Leukemia in CD2 mice at fractioned dose treatment of 18 mg/Kg; type: functional; method in brief: as §2
Mus musculus [13] = assay: Percent T/C ([…]) for antitumor activity against P388 Leukemia in CD2 mice at a single dose treatment of 50 mg/Kg; type: functional
Method in brief: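 P388 leukemia mice given a single intraperitoneal injection. Median survival time (days) and body weight change were recorded. %T/C was derived from the survival of treated versus control mice.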

Mus musculus [14] = assay: Percent change in body weight [(day 6 - day 1)/ day 1] when P388 Leukemic CD2 mice were treated with a compound (50 mg/Kg); type: functional
Mus musculus [15] = assay: Ability of intraperitoneally administered compound (50 mg/kg/day) to inhibit growth of human tumor xenograft GXF 97 was assessed on day 28 tested in five mice; type: functional; method in brief: as §4
Mus musculus [16] = assay: Ability of intraperitoneally administered compound (50 mg/kg/day) to inhibit growth of human tumor xenograft GXF 97 was assessed on day 14 tested in five mice; type: functional; method in brief: as §4
Mus musculus [17] = assay: Percent T/C ([…]) for antitumor activity against P388 Leukemia in CD2 mice at fractioned dose treatment of 70 mg/kg; type: functional; conditions: in the assay text read “single dose” for “fractioned dose”; method in brief: as §2
Mus musculus [18] = assay: Mean relative body weight change of treated / mean relative body weight change of control when compound (50 mg/kg/day) administered to inhibit growth of human tumor xenograft GXF 97 was reported at day 28 in mice; type: functional
Method in brief: (§5)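 GXF 97 xenograft grown subcutaneously in nude mice for 24 days, then randomized; ip dosing began 1 day later, given on days 1-4, with 4-5 mice per group. Read-out is mean relative body weight change of treated divided by mean relative body weight change of controls, in %.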

Mus musculus [19] = assay: Percentage change in body weight [(day 6 - day 1)/ day 1] for antitumor activity against P388 Leukemia in CD2 mice at fractioned dose treatment of 70 mg/Kg; type: functional; conditions: in the assay text read “single dose treatment” for “fractioned dose treatment”; method in brief: as §2
Mus musculus [20] = assay: Mean relative body weight change of treated / mean relative body weight change of control when compound (50 mg/kg/day) administered to inhibit growth of human tumor xenograft GXF 97 was reported at day 14 in mice; type: functional; method in brief: as §5
Mus musculus [21] = assay: Body wieght treated/body weight untreated controls of compound (40 mg/Kg) was evaluated in vivo for antitumor activity against MAC 16 in female NMRI mice on day 4; type: functional
Mus musculus [22] = assay: Compound (40 mg/Kg) was evaluated in vivo for antitumor activity against MAC 16 in female NMRI mice on day 12 and ratio of tumor weight of treated to that of control was determined; type: functional
Mus musculus [23] = assay: Median survival time in days for antitumor activity against P388 Leukemia in CD2 mice at fractioned dose treatment of 25 mg/Kg; type: functional
Method in brief: (§6)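 P388 leukemia-bearing mice were dosed intraperitoneally once daily for 9 consecutive days (fractioned schedule). The read-out was median survival time in days, reported alongside %T/C and % body weight change.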

Mus musculus [24] = assay: Mean relative body weight change of treated / mean relative body weight change of control when compound (50 mg/kg/day) administered to inhibit growth of human tumor xenograft GXF 97 was reported at day 21 in mice; type: functional; method in brief: as §5
Mus musculus [25] = assay: Median survival time in days for antitumor activity against P388 Leukemia in CD2 mice at fractioned dose treatment of 18 mg/Kg; type: functional; method in brief: as §6
Mus musculus [26] = assay: Compound (50 mg/Kg) was evaluated in vivo for antitumor activity against MAC 13 in female NMRI mice on day 29 and ratio of tumor weight of treated to that of control was determined
Mus musculus [27] = assay: Percent inhibition of compound (50 mg/Kg) was evaluated in vivo for antitumor activity against MAC 13 in female NMRI mice on day 29; type: functional; method in brief: as §3

IC50 (A204): 0.001 µg/mL (≈ 0.00287 µM)
IC50 (L1210): 0.206 µg/mL (≈ 0.591 µM)
IC50 (WiDr): 0.051 µg/mL (≈ 0.146 µM)
SMILES: CCNC(=O)OCc1c2c(n3c1C(O)CC3)C(=O)C(C)=C(OC)C2=O (stereo not given)

IC50 (A204): 4.14 µg/mL (≈ 9.39 µM)
IC50 (L1210): 1.12 µg/mL (≈ 2.54 µM)
IC50 (WiDr): 6.49 µg/mL (≈ 14.7 µM)
SMILES: COC1=C(Br)C(=O)c2c(c(COC(C)=O)c3n2CCCC3OC(C)=O)C1=O (stereo not given)

IC50 (A204): 2.6 µg/mL (≈ 9.87 µM)
IC50 (L1210): 1.15 µg/mL (≈ 4.35 µM)
IC50 (WiDr): 2.6 µg/mL (≈ 9.87 µM)
SMILES: COC1=CC(=O)c2c(c(CO)c3n2CCC3O)C1=O (stereo not given)

SMILES: CC(=O)OCc1c2c(n3c1C(OC(C)=O)CC3)C(=O)C(C)=C(N1CC1)C2=O (stereo not given)
IC50 (A204): 0.001 µg/mL (≈ 0.00269 µM)
IC50 (L1210): 0.166 µg/mL (≈ 0.446 µM)
IC50 (WiDr): 0.02 µg/mL (≈ 0.0537 µM)

IC50 (A204): 0.479 µg/mL (≈ 1.12 µM)
IC50 (L1210): 0.217 µg/mL (≈ 0.509 µM)
IC50 (WiDr): 0.492 µg/mL (≈ 1.15 µM)
SMILES: COC1=C(Br)C(=O)c2c(c(COC(C)=O)c3n2CCC3OC(C)=O)C1=O (stereo not given)

IC50 (A204): < 0.1 µg/mL
IC50 (L1210): 1.54 µg/mL (≈ 4.1 µM)
IC50 (WiDr): 0.171 µg/mL (≈ 0.456 µM)
SMILES: COC1=C(C)C(=O)c2c(c(COC(C)=O)c3n2CCCC3OC(C)=O)C1=O (stereo not given)

IC50 (A204): 0.115 µg/mL (≈ 0.36 µM)
IC50 (L1210): 1.75 µg/mL (≈ 5.49 µM)
IC50 (WiDr): 0.287 µg/mL (≈ 0.899 µM)
SMILES: COC1=CC(=O)c2c(c(COC(C)=O)c3n2CCCC3O)C1=O (stereo not given)

IC50 (A204): 0.021 µg/mL (≈ 0.0503 µM)
IC50 (L1210): > 0.64 µg/mL
IC50 (WiDr): 0.069 µg/mL (≈ 0.165 µM)
SMILES: CCCC(=O)OCc1c2c(n3c1C(OC(=O)CCC)CC3)C(=O)C(C)=C(OC)C2=O (stereo not given)

IC50 (A204): 1.2 µg/mL (≈ 4.31 µM)
IC50 (L1210): 1.33 µg/mL (≈ 4.78 µM)
IC50 (WiDr): 2.17 µg/mL (≈ 7.83 µM)
SMILES: COC1=CC(=O)c2c(c(CO)c3n2CCCC3O)C1=O (stereo not given)

IC50 (A204): 0.001 µg/mL (≈ 0.00299 µM)
IC50 (L1210): 0.118 µg/mL (≈ 0.353 µM)
IC50 (WiDr): 0.029 µg/mL (≈ 0.0867 µM)
SMILES: CCNC(=O)OCc1c2c(n3c1C(O)CC3)C(=O)C=C(OC)C2=O (stereo not given)

IC50 (A204): 0.585 µg/mL (≈ 1.6 µM)
IC50 (L1210): > 6.4 µg/mL
IC50 (WiDr): 3.71 µg/mL (≈ 10.1 µM)
SMILES: CCOC(=S)SCc1c2c(n3c1CCC3)C(=O)C(C)=C(OC)C2=O

IC50 (A204): < 0.1 µg/mL
IC50 (L1210): 0.942 µg/mL (≈ 2.7 µM)
IC50 (WiDr): 0.18 µg/mL (≈ 0.517 µM)
SMILES: CCNC(=O)OCc1c2c(n3c1C(O)CCC3)C(=O)C=C(OC)C2=O (stereo not given)

IC50 (A204): 0.133 µg/mL (≈ 0.368 µM)
IC50 (L1210): 0.582 µg/mL (≈ 1.61 µM)
IC50 (WiDr): 0.115 µg/mL (≈ 0.318 µM)
SMILES: COC1=CC(=O)c2c(c(COC(C)=O)c3n2CCCC3OC(C)=O)C1=O (stereo not given)

IC50 (A204): 2.69 µg/mL (≈ 9.23 µM)
IC50 (L1210): 3.72 µg/mL (≈ 12.8 µM)
IC50 (WiDr): 5.89 µg/mL (≈ 20.2 µM)
SMILES: COC1=C(C)C(=O)c2c(c(CO)c3n2CCCC3O)C1=O (stereo not given)

IC50 (A204): 0.05 µg/mL (≈ 0.138 µM)
IC50 (L1210): 1.17 µg/mL (≈ 3.22 µM)
IC50 (WiDr): 0.251 µg/mL (≈ 0.693 µM)
SMILES: CCNC(=O)OCc1c2c(n3c1C(O)CCC3)C(=O)C(C)=C(OC)C2=O (stereo not given)

SMILES: COC1=C(C)C(=O)c2c(c(CO)c3n2CCC3O)C1=O (stereo not given)
IC50 (A204): 0.641 µg/mL (≈ 2.31 µM)
MST (Mus musculus [1]): 11 days
BWC (Mus musculus [2]): 17.1%
BW (Mus musculus [3]): 93%
T/C (Mus musculus [4]): 97%
I (Mus musculus [5]): 3%
IC50 (L1210): 2.6 µg/mL (≈ 9.39 µM)
Relative TS (Mus musculus [6]): 20.6%
MST (Mus musculus [7]): 10 days
T/C (Mus musculus [8]): 100%
T/C (Mus musculus [9]): 100%
T/C (Mus musculus [10]): 102%
T/C (Mus musculus [11]): 4.8%
BWC (Mus musculus [12]): 17.3%
T/C (Mus musculus [13]): 100%
BWC (Mus musculus [14]): 2.5%
T/C (Mus musculus [15]): 3.1%
T/C (Mus musculus [16]): 12.6%
T/C (Mus musculus [17]): 91%
BWC (Mus musculus [18]): 103.4%
BWC (Mus musculus [19]): -0.9%
BWC (Mus musculus [20]): 103.8%
BW (Mus musculus [21]): 118%
T/C (Mus musculus [22]): 89%
IC50 (WiDr): 1.33 µg/mL (≈ 4.81 µM)
MST (Mus musculus [23]): 11 days
BWC (Mus musculus [24]): 107.2%
MST (Mus musculus [25]): 11 days
T/C (Mus musculus [26]): 121%
I (Mus musculus [27]): -21%
